Values after ≈ are worked out from the molar mass of the structure shown.
Key:
Aspergillus flavus [1] = experiment: Fungicidal activity against Aspergillus flavus by broth microtiter MIC test; format: functional
Candida albicans [2] = experiment: Antifungal activity against Candida albicans IMRU 3669 after 72 hrs by macrotube dilution method; format: functional; conditions: IMRU 3669, 72 h
Outline: (§1)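 Macrotube twofold dilution following CLSI guidelines, with 15 tubes per organism. Tube 1 held 2 mg compound in 2.0 mL DMF and tubes 2–14 held 1.0 mL broth; 1.0 mL was carried serially, and tube 15 was the control. Colonies were suspended in 5.0 mL broth, then 0.2 mL was diluted into 40 mL, and 1.0 mL was added per tube. Bacteria were grown in nutrient broth at 37 °C overnight; fungi in Czapek's Dox at 30 °C for 72 h.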

Bacillus subtilis [3] = experiment: Bactericidal activity against Bacillus subtilis NCTC 1040 by broth microtiter MIC test; format: functional
Escherichia coli [4] = experiment: Antibacterial activity against Escherichia coli NCTC 10416 by macrotube dilution method; format: functional; outline: as §1
Escherichia coli [5] = experiment: Bactericidal activity against Escherichia coli NCTC 10416 by broth microtiter MIC test; format: functional
Staphylococcus aureus [6] = experiment: Antibacterial activity against Staphylococcus aureus NCTC 7447 at 5 mg/ml after 24 hrs by agar disc diffusion method; format: functional; conditions: NCTC 7447, 24 h, read-out: DIZ
Outline: (§2)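 Agar well-diffusion using 1 cm wells, each loaded with 100 of compound solution (5 mg/mL in DMF). Bacteria were maintained on nutrient agar and plated as a standard suspension. Plates were incubated 24 h at 35 °C, and inhibition zone diameters were measured.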

Candida albicans [7] = experiment: Antifungal activity against Candida albicans IMRU 3669 at 5 mg/ml by agar disc diffusion method; format: functional; conditions: read-out: DIZ
Micrococcus luteus [8] = experiment: Bactericidal activity against Sarcina lutea ATCC 934 by broth microtiter MIC test; format: functional
Candida albicans [9] = experiment: Fungicidal activity against Candida albicans IMRU 3669 by broth microtiter MIC test; format: functional
Bacillus subtilis [10] = experiment: Antibacterial activity against Bacillus subtilis NCTC 1040 by macrotube dilution method; format: functional; outline: as §1
Aspergillus flavus [11] = experiment: Antifungal activity against Aspergillus flavus at 5 mg/ml by agar disc diffusion method; format: functional; conditions: read-out: DIZ
Micrococcus luteus [12] = experiment: Antibacterial activity against Sarcina lutea ATCC 934 at 5 mg/ml after 24 hrs by agar disc diffusion method; format: functional; conditions: ATCC 934, 24 h, read-out: DIZ; outline: as §2
[13] = Antitumor activity against mouse EAC cells assessed as inhibition of cell viability at 100 ug/ml by Trypan blue assay; format: functional; conditions: Ehrlich
Outline: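 EAC cells were taken by needle aspiration of ascitic fluid from preinoculated mice and diluted 1:10 in saline. Then 0.1 mL of cell suspension, 0.8 mL RPMI 1640 and 0.1 mL compound were incubated 2 h at 37 °C. Dead cells were counted by trypan blue exclusion, and % non-viable = non-viable/total cells × 100.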

Escherichia coli [14] = experiment: Antibacterial activity against Escherichia coli NCTC 10416 at 5 mg/ml after 24 hrs by agar disc diffusion method; format: functional; conditions: NCTC 10416, 24 h, read-out: DIZ; outline: as §2
Micrococcus luteus [15] = experiment: Antibacterial activity against Sarcina lutea ATCC 934 by macrotube dilution method; format: functional; outline: as §1
Staphylococcus aureus [16] = experiment: Antibacterial activity against Staphylococcus aureus NCTC 7447 by macrotube dilution method; format: functional; outline: as §1
Aspergillus flavus [17] = experiment: Antifungal activity against Aspergillus flavus after 72 hrs by macrotube dilution method; format: functional; outline: as §1
Staphylococcus aureus [18] = experiment: Bactericidal activity against Staphylococcus aureus NCTC 7447 by broth microtiter MIC test; format: functional
Bacillus subtilis [19] = experiment: Antibacterial activity against Bacillus subtilis NCTC 1040 at 5 mg/ml after 24 hrs by agar disc diffusion method; format: functional; conditions: NCTC 1040, 24 h, read-out: DIZ; outline: as §2
MCF7 [20] = experiment: Cytotoxicity against human MCF7 cells after 48 hrs by SRB assay; format: functional, cell-based; conditions: MCF7, 48 h
Outline: (§3)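 SRB assay per Skehan: compounds at 5.0, 12.5, 25 and 50 were added to cell monolayers in triplicate wells per dose for 48 h at 37 °C, 5% CO2. Cells were then fixed and stained with SRB, excess stain was removed with acetic acid, and bound dye was recovered in Tris EDTA. Surviving fraction was plotted against concentration, and IC50 was read from the dose–response curves.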

HCT-116 [21] = experiment: Cytotoxicity against human HCT116 cells after 48 hrs by SRB assay; format: functional, cell-based; conditions: HCT-116, 48 h; outline: as §3
HeLa [22] = experiment: Cytotoxicity against human HeLa cells after 48 hrs by SRB assay; format: functional, cell-based; outline: as §3
HepG2 [23] = experiment: Cytotoxicity against human HepG2 cells assessed as surviving fraction at 5 ug/ml after 48 hrs by SRB assay relative to control; format: functional; outline: as §3
HeLa [24] = experiment: Cytotoxicity against human HeLa cells assessed as surviving fraction at 12.5 ug/ml after 48 hrs by SRB assay relative to control; format: functional; outline: as §3
MCF7 [25] = experiment: Cytotoxicity against human MCF7 cells assessed as surviving fraction at 25 ug/ml after 48 hrs by SRB assay relative to control; format: functional; outline: as §3
HCT-116 [26] = experiment: Cytotoxicity against human HCT116 cells assessed as surviving fraction at 50 ug/ml after 48 hrs by SRB assay relative to control; format: functional; outline: as §3
HEp-2 [27] = experiment: Cytotoxicity against human Hep2 cells assessed as surviving fraction at 5 ug/ml after 48 hrs by SRB assay relative to control; format: functional; outline: as §3
HEp-2 [28] = experiment: Cytotoxicity against human Hep2 cells assessed as surviving fraction at 50 ug/ml after 48 hrs by SRB assay relative to control; format: functional; outline: as §3
HCT-116 [29] = experiment: Cytotoxicity against human HCT116 cells assessed as surviving fraction at 25 ug/ml after 48 hrs by SRB assay relative to control; format: functional; outline: as §3
HEp-2 [30] = experiment: Cytotoxicity against human Hep2 cells assessed as surviving fraction at 12.5 ug/ml after 48 hrs by SRB assay relative to control; format: functional; outline: as §3
HepG2 [31] = experiment: Cytotoxicity against human HepG2 cells assessed as surviving fraction at 50 ug/ml after 48 hrs by SRB assay relative to control; format: functional; outline: as §3
HEp-2 [32] = experiment: Cytotoxicity against human Hep2 cells after 48 hrs by SRB assay; format: functional, cell-based; conditions: HEp-2, 48 h; outline: as §3
MCF7 [33] = experiment: Cytotoxicity against human MCF7 cells assessed as surviving fraction at 50 ug/ml after 48 hrs by SRB assay relative to control; format: functional; outline: as §3
HEp-2 [34] = experiment: Cytotoxicity against human Hep2 cells assessed as surviving fraction at 25 ug/ml after 48 hrs by SRB assay relative to control; format: functional; outline: as §3
HeLa [35] = experiment: Cytotoxicity against human HeLa cells assessed as surviving fraction at 50 ug/ml after 48 hrs by SRB assay relative to control; format: functional; outline: as §3
HeLa [36] = experiment: Cytotoxicity against human HeLa cells assessed as surviving fraction at 5 ug/ml after 48 hrs by SRB assay relative to control; format: functional; outline: as §3
HCT-116 [37] = experiment: Cytotoxicity against human HCT116 cells assessed as surviving fraction at 12.5 ug/ml after 48 hrs by SRB assay relative to control; format: functional; outline: as §3
HeLa [38] = experiment: Cytotoxicity against human HeLa cells assessed as surviving fraction at 25 ug/ml after 48 hrs by SRB assay relative to control; format: functional; outline: as §3
HepG2 [39] = experiment: Cytotoxicity against human HepG2 cells assessed as surviving fraction at 25 ug/ml after 48 hrs by SRB assay relative to control; format: functional; outline: as §3
MCF7 [40] = experiment: Cytotoxicity against human MCF7 cells assessed as surviving fraction at 5 ug/ml after 48 hrs by SRB assay relative to control; format: functional; outline: as §3
HCT-116 [41] = experiment: Cytotoxicity against human HCT116 cells assessed as surviving fraction at 5 ug/ml after 48 hrs by SRB assay relative to control; format: functional; outline: as §3
MCF7 [42] = experiment: Cytotoxicity against human MCF7 cells assessed as surviving fraction at 12.5 ug/ml after 48 hrs by SRB assay relative to control; format: functional; outline: as §3
HepG2 [43] = experiment: Cytotoxicity against human HepG2 cells after 48 hrs by SRB assay; format: functional, cell-based; conditions: HepG2, 48 h; outline: as §3
HepG2 [44] = experiment: Cytotoxicity against human HepG2 cells assessed as surviving fraction at 12.5 ug/ml after 48 hrs by SRB assay relative to control; format: functional; outline: as §3

N=C1C(=S)N(c2ccccc2)C(=O)N1Cc1ccccc1
MFC (Aspergillus flavus [1]): 250 µg/mL (≈ 846 µM) | MIC (Candida albicans [2]): 64.5 µg/mL (≈ 218 µM) | MBC (Bacillus subtilis [3]): 64.5 µg/mL (≈ 218 µM) | MIC (Escherichia coli [4]): 16.1 µg/mL (≈ 54.5 µM) | MBC (Escherichia coli [5]): 16.1 µg/mL (≈ 54.5 µM) | zone of inhibition at 5000 µg/mL (Staphylococcus aureus [6]): 22 mm | zone of inhibition at 5000 µg/mL (Candida albicans [7]): 24 mm | MBC (Micrococcus luteus [8]): 32.3 µg/mL (≈ 109 µM) | MFC (Candida albicans [9]): 64.5 µg/mL (≈ 218 µM) | MIC (Bacillus subtilis [10]): 64.5 µg/mL (≈ 218 µM) | zone of inhibition at 5000 µg/mL (Aspergillus flavus [11]): 17 mm | zone of inhibition at 5000 µg/mL (Micrococcus luteus [12]): 20 mm | inhibition at 100 µg/mL [13]: 60% | zone of inhibition at 5000 µg/mL (Escherichia coli [14]): 23.5 mm | MIC (Micrococcus luteus [15]): 32.3 µg/mL (≈ 109 µM) | MIC (Staphylococcus aureus [16]): 64.5 µg/mL (≈ 218 µM) | MIC (Aspergillus flavus [17]): 250 µg/mL (≈ 846 µM) | MBC (Staphylococcus aureus [18]): 64.5 µg/mL (≈ 218 µM) | zone of inhibition at 5000 µg/mL (Bacillus subtilis [19]): 21.5 mm

COc1ccc(N2C(=O)N(c3ccc(C)cc3)C(=N)C2=S)c(OC)c1
IC50 (MCF7 [20]): 4.34 µg/mL (≈ 12.2 µM) | IC50 (HCT-116 [21]): 4.04 µg/mL (≈ 11.4 µM) | IC50 (HeLa [22]): 2.97 µg/mL (≈ 8.36 µM) | Activity (HepG2 [23]): 0.6 | Activity (HeLa [24]): 0.14 | Activity (MCF7 [25]): 0.21 | Activity (HCT-116 [26]): 0.26 | Activity (HEp-2 [27]): 0.6 | zone of inhibition at 5000 µg/mL (Staphylococcus aureus [6]): 22 mm | zone of inhibition at 5000 µg/mL (Candida albicans [7]): 17.5 mm | Activity (HEp-2 [28]): 0.3 | Activity (HCT-116 [29]): 0.2 | Activity (HEp-2 [30]): 0.31 | Activity (HepG2 [31]): 0.24 | IC50 (HEp-2 [32]): 7.09 µg/mL (≈ 19.9 µM) | zone of inhibition at 5000 µg/mL (Aspergillus flavus [11]): 14 mm | Activity (MCF7 [33]): 0.29 | Activity (HEp-2 [34]): 0.16 | zone of inhibition at 5000 µg/mL (Micrococcus luteus [12]): 25 mm | Activity (HeLa [35]): 0.26 | Activity (HeLa [36]): 0.24 | inhibition at 100 µg/mL [13]: 70% | Activity (HCT-116 [37]): 0.15 | zone of inhibition at 5000 µg/mL (Escherichia coli [14]): 25.5 mm | Activity (HeLa [38]): 0.22 | Activity (HepG2 [39]): 0.23 | zone of inhibition at 5000 µg/mL (Bacillus subtilis [19]): 22.5 mm | Activity (MCF7 [40]): 0.43 | Activity (HCT-116 [41]): 0.38 | Activity (MCF7 [42]): 0.21 | IC50 (HepG2 [43]): 6.78 µg/mL (≈ 19.1 µM) | Activity (HepG2 [44]): 0.22
